Assay results from ChEMBL document CHEMBL3297674, “Structure-activity relationships of 2'-modified-4'-selenoarabinofuranosyl-pyrimidines as anticancer agents” (Eur J Med Chem, 2014).

Tests used:
HCT-116 = assay: Cytotoxicity against human HCT116 cells by SRB assay; format: functional, cell-based
Method in brief: (§1)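 Cytotoxicity measured in human cancer cell lines (colon HCT116, lung A549, stomach SNU638, breast T47D, prostate PC-3, leukemia K562) by sulforhodamine B protein staining.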

A549 = assay: Cytotoxicity against human A549 cells by SRB assay; format: functional, cell-based; method in brief: as §1
K562 = assay: Cytotoxicity against human K562 cells by SRB assay; format: functional, cell-based; method in brief: as §1
PC-3 [1] = assay: Cytotoxicity against human PC3 cells by SRB assay; format: functional, cell-based; method in brief: as §1
T47D = assay: Cytotoxicity against human T47D cells by SRB assay; format: functional, cell-based; method in brief: as §1
[2] = Cytotoxicity against human SNU638 cells by SRB assay; format: functional, cell-based; conditions: SNU-638; method in brief: as §1
PC-3 [3] = assay: Drug metabolism in human PC3 cells assessed as formation of mono, di, or triphosphate at 50 uM after 24 hrs by HPLC-MS analysis; format: ADME, cell-based; conditions: pc-3, 24 h
Method in brief: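 PC-3 cells seeded at 5×10^5 per 100 mm dish, grown 24 h, then exposed to 50 µM compound for 24 h. Cells washed with DPBS and extracted in methanol/chloroform with three liquid N₂ freeze–sonication cycles. Water/chloroform phase split at 22,000 g, 4 °C. Dried upper layer analysed by HILIC (ZIC-pHILIC, 10 mM ammonium carbonate/acetonitrile gradient, 35 °C) with ESI ion-trap MS.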

Q: Which IC50 (HCT-116) does the source give for `[N-]=[N+]=N[C@@H]1C(n2ccc(=O)[nH]c2=O)[Se][C@H](CO)[C@H]1O` (stereo partly drawn) here?
A: > 100 µM

Q: And the IC50 (A549)?
A: > 100 µM

Q: And the IC50 (K562)?
A: > 100 µM

Q: What about the IC50 (PC-3 [1]) of the same compound?
A: > 100 µM

Q: And the IC50 (T47D)?
A: > 100 µM

Q: What about the IC50 [2] of the same compound?
A: > 100 µM

Q: What does the source list for `[N-]=[N+]=N[C@@H]1C(n2cc(Cl)c(=O)[nH]c2=O)[Se][C@H](CO)[C@H]1O` (stereo partly drawn)?
A: IC50 (HCT-116): > 100 µM; IC50 (A549): > 100 µM; IC50 (K562): > 100 µM; IC50 (PC-3 [1]): > 100 µM; IC50 (T47D): > 100 µM; IC50 [2]: > 100 µM

Q: Which IC50 (HCT-116) does the source give for `[N-]=[N+]=N[C@@H]1C(n2cc(I)c(=O)[nH]c2=O)[Se][C@H](CO)[C@H]1O` (stereo partly drawn) here?
A: > 100 µM

Q: What about the IC50 (A549) of the same compound?
A: > 100 µM

Q: What about the IC50 (K562) of the same compound?
A: > 100 µM

Q: And the IC50 (PC-3 [1])?
A: > 100 µM

Q: And the IC50 (T47D)?
A: > 100 µM

Q: What about the IC50 [2] of the same compound?
A: > 100 µM

Q: Which IC50 (HCT-116) does the source give for `Cc1cn(C2[Se][C@H](CO)[C@@H](O)[C@@H]2F)c(=O)[nH]c1=O` (stereo partly drawn) here?
A: 85.2 µM

Q: And the IC50 (A549)?
A: 76.4 µM

Q: What about the IC50 (K562) of the same compound?
A: 76.3 µM

Q: And the IC50 (PC-3 [1])?
A: 88 µM

Q: And the IC50 (T47D)?
A: 65.3 µM

Q: And the IC50 [2]?
A: 77.2 µM

Q: With `O=c1[nH]c(=O)n(C2[Se][C@H](CO)[C@@H](O)[C@@H]2F)cc1F` (stereo partly drawn) as the compound, how does the IC50 (HCT-116) read?
A: 40.1 µM

Q: What about the IC50 (A549) of the same compound?
A: 54.2 µM

Q: What about the IC50 (K562) of the same compound?
A: 78.5 µM

Q: And the IC50 (PC-3 [1])?
A: 43.1 µM

Q: And the IC50 (T47D)?
A: 51.1 µM

Q: What about the IC50 [2] of the same compound?
A: 50.1 µM

Q: What does the source list for `O=c1[nH]c(=O)n(C2[Se][C@H](CO)[C@@H](O)[C@@H]2F)cc1Br` (stereo partly drawn)?
A: IC50 (HCT-116): > 100 µM; IC50 (A549): > 100 µM; IC50 (K562): > 100 µM; IC50 (PC-3 [1]): > 100 µM; IC50 (T47D): > 100 µM; IC50 [2]: > 100 µM

Q: For `O=c1[nH]c(=O)n(C2[Se][C@H](CO)[C@@H](O)[C@@H]2F)cc1I` (stereo partly drawn), which IC50 (HCT-116) is on record?
A: > 100 µM

Q: What about the IC50 (A549) of the same compound?
A: > 100 µM

Q: And the IC50 (K562)?
A: > 100 µM

Q: And the IC50 (PC-3 [1])?
A: > 100 µM

Q: And the IC50 (T47D)?
A: > 100 µM

Q: What about the IC50 [2] of the same compound?
A: > 100 µM

Q: What does the source list for `O=c1ccn(C2[Se][C@H](CO)[C@@H](O)[C@@H]2O)c(=O)[nH]1` (stereo partly drawn)?
A: IC50 (HCT-116): > 100 µM; IC50 (A549): > 100 µM; IC50 (K562): > 100 µM; IC50 (PC-3 [1]): > 100 µM; IC50 (T47D): > 100 µM; IC50 [2]: > 100 µM

Q: What does the source list for `Cc1cn(C2[Se][C@H](CO)[C@@H](O)[C@@H]2O)c(=O)[nH]c1=O` (stereo partly drawn)?
A: IC50 (HCT-116): > 100 µM; IC50 (A549): > 100 µM; IC50 (K562): > 100 µM; IC50 (PC-3 [1]): > 100 µM; IC50 (T47D): > 100 µM; IC50 [2]: > 100 µM

Q: With `O=c1[nH]c(=O)n(C2[Se][C@H](CO)[C@@H](O)[C@@H]2O)cc1F` (stereo partly drawn) as the compound, how does the IC50 (HCT-116) read?
A: 56.8 µM

Q: What about the IC50 (A549) of the same compound?
A: 55.2 µM

Q: And the IC50 (K562)?
A: > 100 µM

Q: And the IC50 (PC-3 [1])?
A: 66.3 µM

Q: And the IC50 (T47D)?
A: 67.4 µM

Q: And the IC50 [2]?
A: 60.1 µM

Q: For `O=c1[nH]c(=O)n(C2[Se][C@H](CO)[C@@H](O)[C@@H]2O)cc1Cl` (stereo partly drawn), which IC50 (HCT-116) is on record?
A: > 100 µM

Q: What about the IC50 (A549) of the same compound?
A: > 100 µM

Q: And the IC50 (K562)?
A: > 100 µM

Q: And the IC50 (PC-3 [1])?
A: > 100 µM

Q: And the IC50 (T47D)?
A: > 100 µM

Q: What about the IC50 [2] of the same compound?
A: > 100 µM

Q: What does the source list for `O=c1[nH]c(=O)n(C2[Se][C@H](CO)[C@@H](O)[C@@H]2O)cc1Br` (stereo partly drawn)?
A: IC50 (HCT-116): > 100 µM; IC50 (A549): > 100 µM; IC50 (K562): > 100 µM; IC50 (PC-3 [1]): > 100 µM; IC50 (T47D): > 100 µM; IC50 [2]: > 100 µM

Q: With `O=c1[nH]c(=O)n(C2[Se][C@H](CO)[C@@H](O)[C@@H]2O)cc1I` (stereo partly drawn) as the compound, how does the IC50 (HCT-116) read?
A: > 100 µM

Q: And the IC50 (A549)?
A: > 100 µM

Q: And the IC50 (K562)?
A: > 100 µM

Q: What about the IC50 (PC-3 [1]) of the same compound?
A: > 100 µM

Q: And the IC50 (T47D)?
A: > 100 µM

Q: What about the IC50 [2] of the same compound?
A: > 100 µM

Q: With `Nc1ccn(C2[Se][C@H](CO)[C@@H](O)[C@@H]2F)c(=O)n1` (stereo partly drawn) as the compound, how does the Drug metabolism (PC-3 [3]) read?
A: metabolite_notdetected

Q: What about the IC50 (HCT-116) of the same compound?
A: 1.1 µM

Q: What about the IC50 (A549) of the same compound?
A: 0.47 µM

Q: What about the IC50 (K562) of the same compound?
A: 0.63 µM

Q: What about the IC50 (PC-3 [1]) of the same compound?
A: 0.58 µM

Q: What about the IC50 (T47D) of the same compound?
A: 0.79 µM

Q: What about the IC50 [2] of the same compound?
A: 0.14 µM

Q: Which results are given for `Nc1ccn(C2[Se][C@H](CO)[C@@H](O)[C@@H]2O)c(=O)n1` (stereo partly drawn)?
A: IC50 (HCT-116): 7.13 µM; IC50 (A549): 8.83 µM; IC50 (K562): 86.6 µM; IC50 (PC-3 [1]): 4.54 µM; IC50 (T47D): 8.91 µM; IC50 [2]: 4.72 µM

Q: Which IC50 (HCT-116) does the source give for `Cc1cn(C2[Se][C@H](CO)[C@@H](O)[C@@H]2N=[N+]=[N-])c(=O)[nH]c1=O` (single isomer, unassigned; (+)) here?
A: > 100 µM

Q: What about the IC50 (A549) of the same compound?
A: > 100 µM

Q: What about the IC50 (K562) of the same compound?
A: > 100 µM

Q: What about the IC50 (PC-3 [1]) of the same compound?
A: > 100 µM

Q: What about the IC50 (T47D) of the same compound?
A: > 100 µM

Q: What about the IC50 [2] of the same compound?
A: > 100 µM

Q: Which results are given for `[N-]=[N+]=N[C@@H]1C(n2cc(F)c(=O)[nH]c2=O)[Se][C@H](CO)[C@H]1O` (single isomer, unassigned; (+))?
A: IC50 (HCT-116): > 100 µM; IC50 (A549): > 100 µM; IC50 (K562): > 100 µM; IC50 (PC-3 [1]): > 100 µM; IC50 (T47D): > 100 µM; IC50 [2]: > 100 µM

Q: For `O=c1[nH]c(=O)n(C2[Se][C@H](CO)[C@@H](O)[C@@H]2F)cc1Cl` (single isomer, unassigned; (+)), which IC50 (HCT-116) is on record?
A: 80.2 µM

Q: And the IC50 (A549)?
A: 82.1 µM

Q: And the IC50 (K562)?
A: > 100 µM

Q: What about the IC50 (PC-3 [1]) of the same compound?
A: > 100 µM

Q: And the IC50 (T47D)?
A: 77.1 µM

Q: And the IC50 [2]?
A: 76.3 µM

Q: For `[N-]=[N+]=N[C@@H]1C(n2ccc(N)nc2=O)[Se][C@H](CO)[C@H]1O` (single isomer, unassigned; (+)), which IC50 (HCT-116) is on record?
A: 78.3 µM

Q: What about the IC50 (A549) of the same compound?
A: 80.1 µM

Q: What about the IC50 (K562) of the same compound?
A: 62.3 µM

Q: What about the IC50 (PC-3 [1]) of the same compound?
A: 75.1 µM

Q: And the IC50 (T47D)?
A: 78.4 µM

Q: What about the IC50 [2] of the same compound?
A: 85.2 µM

Q: With `[N-]=[N+]=N[C@@H]1C(n2cc(Br)c(=O)[nH]c2=O)[Se][C@H](CO)[C@H]1O` (single isomer, unassigned; (-)) as the compound, how does the IC50 (HCT-116) read?
A: > 100 µM

Q: What about the IC50 (A549) of the same compound?
A: > 100 µM

Q: And the IC50 (K562)?
A: > 100 µM

Q: What about the IC50 (PC-3 [1]) of the same compound?
A: > 100 µM

Q: And the IC50 (T47D)?
A: > 100 µM

Q: And the IC50 [2]?
A: > 100 µM

Q: Which results are given for `O=c1ccn(C2[Se][C@H](CO)[C@@H](O)[C@@H]2F)c(=O)[nH]1` (single isomer, unassigned; (-))?
A: IC50 (HCT-116): > 100 µM; IC50 (A549): > 100 µM; IC50 (K562): > 100 µM; IC50 (PC-3 [1]): > 100 µM; IC50 (T47D): > 100 µM; IC50 [2]: > 100 µM

Q: With `Nc1ccn([C@@H]2O[C@H](CO)[C@@H](O)[C@@H]2O)c(=O)n1` [CYTARABINE] as the compound, how does the IC50 [2] read?
A: 0.15 µM
